# Assay results from ChEMBL document CHEMBL2151014, “Facile water promoted synthesis of 1,2,3-triazolyl dihydropyrimidine-2-thione hybrids - highly potent antibacterial agents” (2012).
# Calls of active or inactive are those of the source. No cut-off for these calls is given here.
# What was measured:
# Pseudomonas aeruginosa = assay: Antibacterial activity against Pseudomonas aeruginosa after 48 hrs by well diffusion assay; assay type: functional
# In short: (§1)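 Clinical isolates identified biochemically; maintained on yeast extract–peptone–NaCl agar, pH 7.2, at 28 ± 2 °C. About 1 mL inoculum mixed into molten nutrient agar and poured. A central 5 mm well was cut and filled with 50 μL of compound in 10% DMSO, filter-sterilized, at various concentrations. 10% DMSO served as control. Inhibition zones were read after 48 h at room temperature.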
# Streptococcus pneumoniae = assay: Antibacterial activity against Streptococcus pneumoniae after 48 hrs by well diffusion assay; assay type: functional; in short: as §1
# Staphylococcus aureus = assay: Antibacterial activity against Staphylococcus aureus after 48 hrs by well diffusion assay; assay type: functional; in short: as §1
# Salmonella typhi = assay: Antibacterial activity against Salmonella typhi after 48 hrs by well diffusion assay
# [1] = Salmonella enterica subsp. enterica serovar Typhi
MIC99 (Pseudomonas aeruginosa),MIC99 (Streptococcus pneumoniae) [µg/mL],MIC99 (Staphylococcus aureus),MIC99 (Salmonella typhi; Salmonella enterica) [µg/mL],MIC99 (Salmonella typhi; [1]),SMILES
20 µg/mL,20,20 µg/mL,80,,Cc1c(C2=CC(c3ccc([N+](=O)[O-])cc3)NC(=S)N2)nnn1Cc1ccccc1 (configuration not stated)
100 µg/mL,44,95 µg/mL,120,,Cc1c(C2=CC(c3ccc(Br)cc3)NC(=S)N2)nnn1Cc1ccccc1 (configuration not stated)
10 µg/mL,20,10 µg/mL,15,,CN(C)[C@@H]1C(O)=C(C(N)=O)C(=O)[C@@]2(O)C(O)=C3C(=O)c4c(O)cccc4[C@@](C)(O)[C@H]3C[C@@H]12 [TETRACYCLINE]
10 µg/mL,16,8 µg/mL,13,,Cc1ccc(C2C=C(c3nnn(Cc4ccccc4)c3C)NC(=S)N2)cc1 (configuration not stated)
9 µg/mL,10,10 µg/mL,20,,Cc1c(C2=CC(c3ccc(Cl)cc3)NC(=S)N2)nnn1Cc1ccccc1 (configuration not stated)
10 µg/mL,40,inactive,,inactive,COc1ccc(C2C=C(c3nnn(Cc4ccccc4)c3C)NC(=S)N2)cc1 (configuration not stated)
inactive,42,inactive,32,,COc1ccc(C2C=C(c3nnn(Cc4ccccc4)c3C)NC(=S)N2)c(OC)c1 (configuration not stated)
inactive,25,43 µg/mL,,inactive,Cc1c(C2=CC(c3ccc(Cl)cc3Cl)NC(=S)N2)nnn1Cc1ccccc1 (configuration not stated)
18 µg/mL,19,37 µg/mL,25,,Cc1ccccc1C1C=C(c2nnn(Cc3ccccc3)c2C)NC(=S)N1 (configuration not stated)
130 µg/mL,100,85 µg/mL,,inactive,Cc1c(C2=CC(c3ccc(F)cc3)NC(=S)N2)nnn1Cc1ccccc1 (configuration not stated)
12 µg/mL,19,10 µg/mL,18,,Cc1c(C2=CC(c3ccccc3)NC(=S)N2)nnn1Cc1ccccc1 (configuration not stated)
24 µg/mL,35,22 µg/mL,90,,Cc1c(C2=CC(c3cccc(Br)c3)NC(=S)N2)nnn1Cc1ccccc1 (configuration not stated)
inactive,33,inactive,,inactive,Cc1c(C2=CC(c3ccccc3Br)NC(=S)N2)nnn1Cc1ccccc1 (configuration not stated)
